Source: PubChem BioAssay
Compounds with a hit are over-represented: about 2.9% of the library has one in this group of screens.
ABHD5-PLIN5 inh = inhibitors of human ABHD5-perilipin-5 interaction | Split G. princeps luciferase complementation, luminescence, 4 h | 360,000 compounds, 0.78% hits | inhibition, % at 4 µM | Q00G26+Q8WTS1;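 active means inhibition above the mean inhibition across every tested compound plus 3 SD, cut at about 22% in these data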;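 further: 0% = DMSO only wells and the 100% control is not disclosed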
NS3 helicase inh = HCV NS3 helicase inhibition | AID 1800 | 290,000 compounds, 0.56% hits | NS3 helicase DNA unwinding, Cy5 molecular beacon fluorescence | inhibition, % at 10.9 µM;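 active means inhibition above the mean of all tested compounds plus 3 SD, set per campaign, cut at about 35% in these data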;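 further: 0% = DMSO wells and 100% = thioflavine S control wells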
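Compound dosing – single dose, 10.9 µM nominal final, DMSO 0.8% final · System – NS3 helicase fragment of HCV · Buffer or medium – MOPS pH 6.5, MgCl2, DTT, Tween20, BSA · Signal – Cy5 beacon fluorescence read at start and 1 h · Also added – annealed dual-labelled DNA beacon duplex, ATP-started · Schedule – 1 h at 25 °C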
APOBEC3G inh = inhibitors of human APOBEC3G DNA deaminase | recombinant A3G, ssDNA deamination FAM/TAMRA fluorescence | inhibition, % at 20 µM | 330,000 compounds, 0.28% hits | AID 493012;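 active means inhibition of at least 40% at 20 µM, with no more than 30% in the related APOBEC3A deaminase screen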;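 further: plate controls were DMSO wells with A3G for no effect and wells lacking A3G enzyme for full effect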
PRMT1 inh = PRMT1 (human) inhibition, primary screen | AID 652257 | Q99873 | inhibition, % at 2.79 µM | 370,000 compounds, 1.3% hits | recombinant PRMT1, activity-based probe fluorescence polarization;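 active means inhibition above about 21% made by adding two undisclosed values, limit read from the data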
Target sequence (Q99873 whole entry, looked up): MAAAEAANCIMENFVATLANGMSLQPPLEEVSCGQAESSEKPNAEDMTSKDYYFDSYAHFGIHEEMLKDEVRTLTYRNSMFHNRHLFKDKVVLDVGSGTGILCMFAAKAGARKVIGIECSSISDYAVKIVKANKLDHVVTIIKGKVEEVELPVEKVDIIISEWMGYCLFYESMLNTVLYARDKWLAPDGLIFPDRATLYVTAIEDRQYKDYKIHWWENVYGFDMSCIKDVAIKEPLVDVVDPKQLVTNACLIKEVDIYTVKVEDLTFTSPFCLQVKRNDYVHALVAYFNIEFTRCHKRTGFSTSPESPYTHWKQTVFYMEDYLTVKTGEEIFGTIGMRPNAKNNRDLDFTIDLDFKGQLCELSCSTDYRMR
core dimer inh = blocks dimerization of HCV core protein; TR-FRET GST/Flag-core106 dimerization, 1536-well; inhibition, % at 5 µM; 300,000 compounds, 0.33% hits; AID 1899;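 active means inhibition above the mean of all tested compounds plus 3 SD, set per screening campaign, cut at about 45% in these data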
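System: GST-tagged and Flag-tagged HCV core protein residues 1-106 / Input: core106 proteins, GST 13.5 nM and Flag 17 nM / Buffer or medium: KF-containing HEPES buffer, pH 7.45, DTT, CHAPS, BSA / Probe or stimulus: Eu-anti-GST and XL665-anti-Flag labelled anti-tag antibodies / Schedule: 4 h, 22.5 °C incubation / Technique: TR-FRET 671 and 617 nm emission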
APOBEC3A inh = blocks human APOBEC3A ssDNA deamination; recombinant A3A, FAM/TAMRA ssDNA deamination fluorescence; 330,000 compounds, 0.41% hits; P31941; inhibition, % at 20 µM;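 active means at least 40% inhibition at 20 µM here, with at most 30% in a related deaminase screen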;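 further: plate controls were A3A with DMSO for no effect and wells lacking A3A enzyme for full effect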
Target sequence (P31941 whole entry, looked up): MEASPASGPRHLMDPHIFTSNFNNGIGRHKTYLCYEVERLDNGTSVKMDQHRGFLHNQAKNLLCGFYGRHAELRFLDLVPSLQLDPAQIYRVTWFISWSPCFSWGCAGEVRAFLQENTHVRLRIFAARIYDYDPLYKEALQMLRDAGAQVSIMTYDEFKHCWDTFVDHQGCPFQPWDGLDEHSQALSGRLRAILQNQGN
NS3 helicase cf = confirmation of Hepatitis C virus NS3 helicase inhibitors. 1,600 compounds, 31% hits. shares compounds with NS3 helicase inh. inhibition, % at 10.9 µM. NS3 helicase DNA unwinding, Cy5 molecular beacon fluorescence;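 active means inhibition above the mean of all tested compounds plus 3 SD, cutoff set per campaign, cut at about 36% in these data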
FID counter trip = displaces DNA intercalator in HCV helicase counter-screen; shares compounds with NS3 helicase inh; DNA fluorescent intercalator displacement, fluorescence; inhibition, % at 7.9 µM; 1,600 compounds, 4% hits; AID 1945; in the data active means inhibition above about 37%;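 further: 0% = vehicle and 100% = reference compound; higher means more displacement of ethidium bromide from the DNA hairpin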
FID counter DR = counter-screen for HCV NS3 helicase inhibitors: DNA intercalator displacement dose response; shares compounds with NS3 helicase inh; fluorescent intercalator displacement from DNA, fluorescence; IC50, µM; 120 tested, under 10 active; AID 2172; call rule not given here
An asterisk follows results filed as active; / = no result shown.

SMILES	ABHD5-PLIN5 inh	NS3 helicase inh	APOBEC3G inh	PRMT1 inh	core dimer inh	APOBEC3A inh	NS3 helicase cf	FID counter trip	others
COc1ccccc1NC(=O)c1sc2nc(-c3ccco3)ccc2c1N	4.8	48.7*	0.7	/	28.9	0.5	1.4	16.7
Cc1ccc(C(=O)N/C(=C/c2ccco2)C(=O)N2CCC(C)CC2)cc1	-3.7	46.6*	1.4	7.2	2.9	1.2	-18.7	-32.3
Cc1[nH]c2ccccc2c1N=Nc1ccccc1C(=O)O	-2.0	44.0*	0.9	8.9	-19.6	11.8	5.5	13.1
Cc1cc(SCC(=O)c2cccs2)nc2ccccc12	-6.4	-4.5	-3.4	-2.5	-4.0	-0.6	/	/
Cc1ccc(-n2c(C)cc(/C=N/NC(=O)CC3(C)OCCO3)c2C)c(C)c1	3.2	-5.5	3.8	2.0	0.4	2.5	/	/
CCOC(=O)C1=C(C(=O)OCC)C2N(Cc3ccc(C#N)cc3)c3ccccc3[C@@]23C[C@@H](C(=O)OC)N(S(=O)(=O)c2c(C)noc2C)C3=N1 (stereo partly drawn)	/	/	/	-1.7	/	/	/	/
COc1cc(/C=C2\SC(=S)N(C(C(=O)O)c3ccccc3)C2=O)ccc1O (stereo not drawn)	-9.4	43.3*	-2.6	17.2	-2.6	-2.0	74.6*	-1.2
CC1(C)CC(=O)N(CC(=O)N2CCN(c3cccc(C(F)(F)F)c3)CC2)c2ccccc2S1(=O)=O	/	/	/	3.5	/	/	/	/
Cc1ccc(-c2cc(C(=O)O)c3cc(Br)ccc3n2)s1	-7.8	38.4*	0.8	-0.7	/	1.5	37.5*	-5.9
CCC(C(=O)O)n1nnc(-c2ccc(-c3ccc(OC)cc3)cc2)n1 (stereo not drawn)	0.4	39.2*	-1.9	0.4	-4.7	-3.1	61.6*	-21.5	FID counter DR=>79.4
CN1OC[C@@H]2CN3C(=Nc4cc(C(F)(F)F)cc(C(F)(F)F)c4)Sc4ccccc4[C@@H]3C[C@@H]21	/	/	/	3.8	/	/	/	/
COc1ccc(CCn2c(O)cc3nn(-c4nc5ccccc5s4)c(=O)c-3c2C)cc1	-3.9	46.2*	13.0	6.5	60.0*	7.9	77.7*	-16.5
Cc1cc(C)cc(NC(=O)C2CCN(S(=O)(=O)c3ccc4c(c3)NC(=O)C(C)S4)CC2)c1 (stereo not drawn)	2.5	42.9*	-4.6	-0.8	16.9	-7.5	4.0	-11.6
C[C@@H]1CNC(=O)c2c(C(=O)N3CCN(c4ccccc4)CC3)ncn21	/	/	/	-3.5	/	/	/	/
CC(=O)Nc1ccc(C(=S)NCc2ccco2)cc1	-1.2	-4.2	-2.2	0.5	2.4	-0.7	/	/
O=C(Nc1ccccc1O)c1cc2cc(Br)ccc2oc1=O	1.1	42.9*	-0.1	-0.9	5.0	5.8	-6.1	4.4
O=C(N/N=C1/CC2CCC1C2)c1cc2ccccc2cc1O (stereo not drawn)	-9.2	49.1*	-9.8	0.5	3.0	-5.1	1.1	-7.8
COC(=O)[C@]12CCCCC=C1N(Cc1cccc3ccccc13)C(=O)[C@H](CC(=O)NCCc1ccccc1OC)C2	7.1	/	/	5.3	/	/	/	/
Cc1ccc(NC(=S)Nc2cccc(-c3n[nH]c(=S)o3)c2)cc1	-7.7	39.5*	-4.2	7.9	-4.8	-7.0	35.1	-6.0
COc1ccc(OCC(=O)Nc2ccc3c(c2)nc(CCN2CCC(C)CC2)n3C)cc1	9.5	-0.9	0.0	-3.5	-3.6	0.8	/	/
COc1cc(C2Nc3c(F)cccc3C3C=CCC32)cc(Br)c1OC (stereo not drawn)	-3.0	26.8	6.7	19.0	46.3*	0.9	/	/
COc1cccc(C2c3[nH]c4ccccc4c3C[C@H]3C(=O)N(CCCOC(C)C)CC(=O)N23)c1 (stereo partly drawn)	1.4	84.6*	-8.1	4.2	-0.2	-2.7	-8.6	-28.2
CC1(CC(=O)N/N=C/c2ccc(-c3ccc(C(=O)O)cc3)o2)OCCO1	-4.3	5.4	-3.7	7.1	-4.0	-2.7	/	/
CCn1cc(S(=O)(=O)Nc2cc(F)ccc2C)cn1	-3.0	58.7*	8.1	-1.1	0.9	-2.9	-2.0	-0.9
CCN1CCC(NCCc2ccc(F)cc2)CC1	-3.1	4.4	-5.7	-0.8	-0.1	-3.9	/	/
SMILES	ABHD5-PLIN5 inh	NS3 helicase inh	APOBEC3G inh	PRMT1 inh	core dimer inh	APOBEC3A inh	NS3 helicase cf	FID counter trip	others
Cc1ccc(S(=O)(=O)NCCCCCC(=O)NCCc2ccccc2)cc1	2.1	43.2*	11.9	0.7	-5.3	8.6	-10.9	-27.9
CCCn1c2ccc(C)cc2c2nnc(SCCN3CCOCC3)nc21	-3.1	-13.4	-6.5	12.9	-0.1	-1.3	/	/
COc1cc(C2C(C(=O)c3cccs3)=C(O)C(=O)N2c2cc(C)on2)ccc1O (stereo not drawn)	-8.8	44.6*	-2.6	-0.6	1.8	-1.7	-3.3	36.8*
O=C1c2ccccc2C(=O)N1Cc1nc2ccccc2c(=O)n1Cc1ccco1	/	/	-3.9	/	5.7	-6.3	/	/
COc1ccc(S(N)(=O)=O)cc1C(=O)N(C)CC(=O)Nc1ccc(N2CCOCC2)cc1	1.4	6.6	-6.1	-0.2	-4.5	-4.2	/	/
CCN1C(=NCc2cccc(Cl)c2)N[C@@H](c2cccc(F)c2)C(C(=O)OC)=C1C	4.3	-85.8	0.5	-1.3	-1.3	5.4	/	/
O=[N+]([O-])c1ccc(Sc2ncccn2)c([N+](=O)[O-])c1	-1.3	-5.4	-10.1	1.7	4.0	-4.7	/	/
COC(=O)C1=C(C)N(Cc2ccccc2)C(=NCc2cccc(C(F)(F)F)c2)N[C@H]1c1cccc(F)c1	4.8	-103.0	-2.9	-0.6	-4.7	-1.8	/	/
COc1ccc(-c2cc(C(=O)Nc3ccc(O)cc3)c3ccccc3n2)cc1OC	18.7	44.9*	-4.5	-0.5	-0.8	3.3	-4.0	-23.8
CN(C)c1ccc(/C=N/NC(=O)C(O)(c2ccccc2)c2ccccc2)o1	6.0	64.6*	-4.4	15.2	6.7	-1.3	-31.4	-30.7
CCN(CC)CCC=C(c1cccs1)c1cccs1	8.1	/	/	3.0	/	/	/	/
O=S(=O)(O)Sc1ccccc1	-23.9	/	/	12.6	/	/	/	/
CCCCOc1ccc(C2C(C(=O)c3ccc(C)o3)=C(O)C(=O)N2Cc2ccco2)cc1 (stereo not drawn)	-15.5	68.8*	-7.2	0.7	36.4	-4.8	134.6*	-48.9	FID counter DR=>79.4
CCCc1c(-c2ccc(Cl)cc2)ncn1CCc1ccccc1OC	-4.8	/	/	3.0	/	/	/	/
CC(C)N1CC2=C(OC(N)=C(C#N)C2c2cccnc2)/C(=C/c2cccnc2)C1 (stereo not drawn)	0.9	6.6	-4.7	2.0	-0.7	-4.1	/	/
CC(=O)c1sc(C(=O)O)c(-c2ccco2)c1-c1ccco1	13.5	52.0*	68.3	9.3	-3.7	96.0	35.7	39.0*
COc1cccc(-c2csc(NC(=O)Oc3ccccc3)n2)c1	-7.3	-5.5	-4.6	2.8	1.2	-3.0	/	/
